≈ marks a conversion by molar mass, not a printed value. Read-outs that look alike come from different tables or passages of the source.
Legend:
[1] = tested on: normal hepatocyte cell line L02; test: In vitro cytotoxicity assay; format: cell-based
Method in brief: (§1)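 Cells grown in high-glucose DMEM with 10% FBS and 1% penicillin/streptomycin at 37°C, 5% CO2. Log-phase cells trypsinized, seeded at 5×10³/well, grown 24 h. Test formulations and blank nanoparticles added at 5, 10, 20, 40, 80 ug/mL for 24, 48, 72 or 96 h. MTT (5 mg/mL stock) added for 3–4 h, formazan dissolved in DMSO, A490 read. Inhibition rate calculated from blank-, control- and test-well OD. Dose–effect curves plotted; n=3.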

[2] = tested on: MCF-7 tumor; test: In vivo antitumor assessment in MCF-7 tumor-bearing nude mice; design: species or system BALB/c nude mice
Method in brief: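 Female BALB/c nude mice, 4 weeks old, were inoculated in the left armpit with 0.1 mL MCF-7 suspension (3 × 10⁷ cells/mL). Dosing started at ~100 mm³ (n=10/group; saline control): 10 mg/kg intraperitoneally every 3 days for 20 days. Body weight and tumor volume (V = π/6·AB²) were measured every 3 days, and deaths tallied every 5 days. Tumors were weighed on day 20; IR = 1 − drug/control tumor weight. Procedures were blinded.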

[3] = tested on: breast cancer cell line MCF-7; test: In vitro cytotoxicity assay; format: cell-based; settings: Homo sapiens
Method in brief: as §1

[4] = Pharmacokinetics in SD rats; format: in vivo; settings: 10 mg/kg
Method in brief: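 SD rats (n=5/group) were injected with 10 mg/kg. Blood (0.3 mL) was collected at 0.08–120 h into heparin tubes and centrifuged. Plasma (100 μL) was extracted with methanol:ethyl acetate 10:90 and analysed by HPLC: C18 column, acetonitrile–phosphate water pH 4.0 65:35, 0.8 mL/min, 30 °C, 227 nm. Results are mean ± SEM.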

[5] = In vivo cumulative toxicity; design: species or system BALB/c mice
[6] = In vivo acute toxicity; design: species or system BALB/c mice; settings: single i.p. 40 mg/kg
Method in brief: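 Female BALB/c mice, 7 weeks, 20 ± 3 g, n=10/group, received a single intraperitoneal 40 mg/kg dose; saline control at equal volume. Status and deaths were recorded daily, and survival was followed over 10 days. Heart, liver and kidney from three randomly selected mice per group were H&E-stained for pathology.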

[7] = In vitro release investigation; format: physicochemical
Method in brief: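 Test formulation (1 mL, 200 ug/mL) was placed in a dialysis bag (8000–14,000 Da) in 200 mL PBS with 0.2% Tween-80, at 37 °C and 120 r/min. 3 mL of medium was withdrawn and replaced at 0.25–168 h. Samples were centrifuged at 8000 r/min for 10 min, and supernatant was analysed by HPLC for cumulative release. Data were fitted to zero-order, first-order and Higuchi models, with r² calculated; n=3.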

CC(=O)O[C@H]1C(=O)[C@@]2(C)[C@H]([C@H](OC(=O)c3ccccc3)[C@]3(O)C[C@H](OC(=O)[C@H](O)[C@@H](NC(=O)c4ccccc4)c4ccccc4)C(C)=C1C3(C)C)[C@]1(OC(C)=O)CO[C@@H]1C[C@@H]2O [PTX, Paclitaxel]
IC50 ([1]; 24 h, read-out: IC50 24 h): > 80 µg/mL
IC50 ([1]; 48 h, read-out: IC50 48 h): > 80 µg/mL
IC50 ([1]; 72 h, read-out: IC50 72h): 36.9 ± 3.18 µg/mL (≈ 43.2 µM)
IC50 ([1]; 96 h, read-out: IC50 96h): 17.3 ± 0.83 µg/mL (≈ 20.3 µM)
inhibition at 10 µg/mL ([1]; 96 h, read-out: inhibitory rate on cell growth higher than PTX-SLN@CUD): 40.1%
deaths / survival of tumor-bearing nude mice during the test ([2]; 10 mg/kg i.p. every three days, 20 days): death of three nude mice
tumor volume at 20 days / end of trial ([2]; 10 mg/kg i.p. every three days, day 20): 1000 mm^3
tumor inhibition rate ([2]; 10 mg/kg i.p. every three days, day 20, by tumor weight): 32.93%
change of average body weight of nude mice ([2]; 10 mg/kg, 20 days versus beginning): significant decrease
cancer cell necrosis (H&E staining of tumors) ([2]; 10 mg/kg, after 20 days): 25%
IC50 ([3]; MCF7, 24 h, read-out: IC50 24 h): > 80 µg/mL
IC50 ([3]; MCF7, 48 h, read-out: IC50 48 h): 64.3 ± 5.73 µg/mL (≈ 75.3 µM)
IC50 ([3]; MCF7, 72 h, read-out: IC50 72h): 26.2 ± 2.68 µg/mL (≈ 30.7 µM)
IC50 ([3]; MCF7, 96 h, read-out: IC50 96h): 12.7 ± 0.97 µg/mL (≈ 14.8 µM)
time up to which plasma PTX concentration stayed detectable ([4]; SD rats, intravenous injection, sampling to 120 h): 12 h
AUC(0-t) ([4]; SD, rat, plasma, iv): 2380 ± 276 ng·h/mL
MRT last ([4]; SD, rat, plasma, iv): 4.94 ± 0.653 h
Tmax ([4]; SD, rat, plasma, iv): 0.25 ± 0.02 h
Vd ([4]; SD, rat, plasma, iv): 54.5 ± 8.53 L/kg
clearance ([4]; SD, rat, plasma, iv): 57.2 mL/min/kg
half-life ([4]; SD, rat, plasma, iv): 11 ± 0.773 h
pathology of heart, liver and kidney tissues (H&E), cumulative toxicity ([5]; 10 mg/kg i.p. every three days for 60 days): Some damage to cells and muscle fibers
mouse deaths within 60 days / throughout the experiment, cumulative toxicity ([5]; 10 mg/kg i.p. every three days for 60 days, n=10): all mice in this group died
mouse deaths within seven days, cumulative toxicity ([5]; 10 mg/kg i.p. every three days, n=10): three mice died
pathology of heart, liver and kidney tissues (H&E), acute toxicity [6]: severe necrosis
mouse deaths in acute toxicity trial ([6]; n=10): 10 mice all died within 5 h
release model that the in vitro release behavior accords with [7]: first-order model
cumulative release rate at 24 h ([7]; PBS with 0.2% Tween-80, 37 °C, 24 h): over 60%
First-Order Equation k1 ([7]; rate constant of release): 0.0711
Higuchi's Equation kh ([7]; rate constant of release): 7.2999
Zero Order Equation k0 ([7]; rate constant of release): 0.5097

Source: paper PMC9673813 (International Journal of Nanomedicine, 2022)
